Legend:
[1] = Oral bioavailability in CD1 mouse at 3 mg/kg after 24 hrs by LC-MS/MS analysis; type: ADME, organism-based; conditions: in vivo
How it was run: (§1)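 Oral dose as a suspension in 1% methylcellulose: CD rat 3 mg/kg (2 rats, crossover after i.v.), Beagle dog 2 mg/kg (fasted, crossover after i.v.), CD1 mouse 3 mg/kg by gavage (n=4). Blood sampled up to 24 h and assayed by LC-MS/MS. Bioavailability was referenced to the 1 h i.v. infusion at 1 mg/kg, by non-compartmental analysis.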

[2] = Solubility of compound in simulated gastric fluid at pH 1.6 after 24 hrs; type: ADME
[3] = Half life in CD1 mouse at 1 mg/kg, iv after 24 hrs by LC-MS/MS analysis; type: ADME, organism-based; conditions: in vivo
How it was run: (§2)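 Male animals (CD rat and Beagle dog, n=3; CD1 mouse, n=5) given a 1 h i.v. infusion at 1 mg/kg. Vehicle: DMSO:10% Kleptose HPB in saline (2%:98% v/v), 0.2 mg/mL. Serial blood sampled up to 24 h and assayed by LC-MS/MS. Values from non-compartmental analysis, mean ± SD.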

[4] = Oral bioavailability in CD rat at 3 mg/kg after 24 hrs by LC-MS/MS analysis; type: ADME, organism-based; conditions: in vivo; how it was run: as §1
[5] = Volume of distribution at steady state in CD rat at 1 mg/kg, iv after 24 hrs by LC-MS/MS analysis; type: ADME, organism-based; conditions: in vivo, read-out: Vdss; how it was run: as §2
[6] = Clearance in CD rat at 1 mg/kg, iv after 24 hrs by LC-MS/MS analysis; type: ADME, organism-based; conditions: in vivo; how it was run: as §2
[7] = Solubility of compound in FaSSIF at pH 6.5 after 24 hrs; type: physicochemical
[8] = Volume of distribution at steady state in CD1 mouse at 1 mg/kg, iv after 24 hrs by LC-MS/MS analysis; type: ADME, organism-based; conditions: in vivo, read-out: Vdss
How it was run: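 Male CD1 mice with a jugular vein cannula got a 1 h IV infusion at 1 mg/kg, dosed at 0.2 mg/mL in DMSO:10% w/v Kleptose HPB in saline (2%:98% v/v). Serial tail-vein blood (ca. 25 µL) was taken up to 24 h and assayed against calibration standards in control blood. Non-compartmental analysis was used; n=5, mean ± SD.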

[9] = Solubility of compound in FeSSIF at pH 6.5 after 24 hrs; type: physicochemical
[10] = Half life in CD rat at 1 mg/kg, iv after 24 hrs by LC-MS/MS analysis; type: ADME, organism-based; conditions: in vivo; how it was run: as §2
[11] = Clearance in CD1 mouse at 1 mg/kg, iv after 24 hrs by LC-MS/MS analysis; type: ADME, organism-based; conditions: in vivo; how it was run: as §2
[12] = Clearance in beagle dog at 1 mg/kg, iv after 24 hrs by LC-MS/MS analysis; type: ADME, organism-based, Canis lupus familiaris; conditions: in vivo; how it was run: as §2
[13] = Oral bioavailability in beagle dog at 2 mg/kg 24 hrs by LC-MS/MS analysis; type: ADME, organism-based, Canis lupus familiaris; conditions: in vivo; how it was run: as §1
[14] = Half life in beagle dog at 1 mg/kg, iv after 24 hrs by LC-MS/MS analysis; type: ADME, organism-based, Canis lupus familiaris; conditions: in vivo; how it was run: as §2
[15] = Volume of distribution at steady state in beagle dog at 1 mg/kg, iv after 24 hrs by LC-MS/MS analysis; type: ADME, organism-based, Canis lupus familiaris; conditions: in vivo, read-out: Vdss
How it was run: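 Three fasted male Beagle dogs got a 1 h IV infusion at 1 mg/kg, dosed at 0.2 mg/mL in DMSO:10% w/v Kleptose HPB in saline (2%:98% v/v). Blood went into K-EDTA tubes predose to 24 h, from a cephalic cannula to 2 h and by jugular venepuncture after. Analysis was LC-MS/MS (LLQ 1 ng/mL) with non-compartmental parameters; mean n=3 ± SD.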

SMILES | bioavailability [1] [%] | solubility at 24 h [2] [µg/mL] | half-life [3] [h] | bioavailability [4] [%] | Vd [5] [L/kg] | clearance [6] [mL/min/kg] | solubility at 24 h [7] [µg/mL] | Vd [8] [L/kg] | solubility at 24 h [9] [µg/mL] | half-life [10] [h] | clearance [11] [mL/min/kg] | clearance [12] [mL/min/kg] | bioavailability [13] [%] | half-life [14] [h] | Vd [15] [L/kg]
Cc1c2c(nn1-c1nnc(-c3ccc(OC(C)C)c(Cl)c3)s1)CCN(CCC(=O)O)C2.O=C(O)C(F)(F)F | 79 | 37 | 3.8 | 48 | 3.7 | 24 | 3 | 3.3 | 4 | 4.4 | 16 | – | – | – | –
Cc1c2c(nn1-c1nnc(-c3ccc(OC(C)C)c(Cl)c3)s1)CCN(CCC(=O)O)C2.Cl | – | 7 | – | – | – | – | 16 | – | 46 | – | – | 33 | 44 | 6.5 | 5.3
